HNF4A DNA FP: change in binding of human HNF4 alpha to DNA; HNF4a-FITC DNA binding, fluorescence polarization, 1 h; activity change, % at 10 µM; AID 1224865; 0.3% of 360,000 active; P41235; in the data active = activity change above about 30%, passing the limit was not always enough
Target sequence (P41235 whole entry, looked up): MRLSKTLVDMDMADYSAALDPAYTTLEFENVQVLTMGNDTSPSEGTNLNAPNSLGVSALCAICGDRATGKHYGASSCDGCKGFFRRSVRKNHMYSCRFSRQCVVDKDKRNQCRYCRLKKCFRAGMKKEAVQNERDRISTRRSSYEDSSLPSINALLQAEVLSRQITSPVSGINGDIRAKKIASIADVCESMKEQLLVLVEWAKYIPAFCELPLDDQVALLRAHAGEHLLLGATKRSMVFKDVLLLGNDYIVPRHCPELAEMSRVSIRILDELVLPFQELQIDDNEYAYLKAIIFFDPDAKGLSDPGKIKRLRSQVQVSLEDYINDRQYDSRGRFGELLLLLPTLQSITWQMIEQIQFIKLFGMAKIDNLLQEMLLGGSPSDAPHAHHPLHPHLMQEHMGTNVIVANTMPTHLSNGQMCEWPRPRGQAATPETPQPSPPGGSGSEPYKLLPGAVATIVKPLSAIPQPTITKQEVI
Granule exo inh: lytic granule exocytosis inhibition. TALL-104 LAMP-1 surface exposure, flow cytometry; cells stimulated with thapsigargin and PMA. inhibition, % at 10 µM. 0.66% of 360,000 active;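 active = inhibition above about 55%, limit read from the data; inconclusive = no clear call, values can overlap the other calls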
Myeloid diff MLP: myeloid differentiation induction; AID 624256; 1% of 360,000 active; ER-HoxA9 myeloid progenitors, lysozyme-GFP differentiation, flow cytometry; calls only at 10 µM;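 active = normalized GFP-positive differentiation at or above the plate's own cutoff, the solvent-only control mean plus 3 SD; inconclusive = no clear call, values can overlap the other calls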;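 note: cells exposed to compound for four days before flow analysis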
SENP1 inh: SENP1 (human) catalytic domain inhibition; inhibition, % at 10 µM; Q9P0U3; recombinant SENP1 catalytic domain, CyPet-SUMO1-YPet FRET cleavage; 0.21% of 360,000 active;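 active = inhibition at least 30% at 10 µM, raw YFP signal under a set limit, fluorescence ratio 0.5 to 1.5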;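 note: 0% = enzyme with DMSO and 100% = no enzyme wells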
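Material: hSENP1 catalytic domain, recombinant; medium: Tris pH 8 with BME, BSA, NP40 and catalase; compound: single concentration of 10 µM compound, 0.5% DMSO final; technique: FRET read of cyan and yellow fluorescence; timing: 50 min enzyme reaction, room temperature, light-protected; reagent: SFCypet-SUMO1-SFYpet substrate at 25 nM; control set: no-enzyme low, enzyme-DMSO high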
Pemphigus Ab inh: human desmoglein-3 autoantibody binding inhibition; P32926; DSG3-coupled beads, scFv-anti-DSG3-GFP binding, flow cytometry; active compounds read low; binding (percent of control), % at 10 µM; 0.48% of 310,000 active;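 active = binding more than 3 SD below its plate's average and above zero; inconclusive = below that plate limit but binding exactly zero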;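 note: hits lower antibody fragment binding to DSG3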
H9c2 protect: modulators protecting cardiomyocytes from myocardial damage; AID 588492; protection from H2O2 cell death, % at 20 µM; H9c2 cardiomyocytes, H2O2 injury protection, ATPLite, 2 h; 0.63% of 360,000 active;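 active = compounds giving at least 50% protection of heart cells from peroxide-induced death in the single-dose screen, raw or plate-pattern-corrected value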;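 note: 0% = DMSO wells with peroxide and 100% = DMSO wells without peroxide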
Granule exo CP1: lytic granule exocytosis inhibition | shares compounds with Granule exo inh | TALL-104 cells, LAMP-1 externalization, flow cytometry; stimulated with PMA plus thapsigargin | inhibition, % at 10 µM | 11% of 1,500 active | AID 651954; in the data active = inhibition above about 60%;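 note: 0% = stimulated vehicle wells and 100% = unstimulated wells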
* marks the source's active call; other numbers are inactive results; i = inactive; ? = inconclusive; nt = no result shown; + = active, no number. Compounds with a hit are over-represented: about 3% of the library has one in this group of screens.

SMILES	HNF4A DNA FP	Granule exo inh	Myeloid diff MLP	SENP1 inh	Pemphigus Ab inh	H9c2 protect	Granule exo CP1
Cc1ccc(C)c(CN2CCC(CNC(=O)Nc3ccc(Cl)cc3)CC2)c1	-2	66*	i	4	?	-10	-2
CCN(CC)Cc1ccc(NC(=O)c2sc3cc(Cl)ccc3c2Cl)cc1	10	81*	+	-1	110	-4	24
Cn1c(Cc2ccccc2)nnc1SCc1cc(=O)n2ccsc2n1	-1	4	i	-4	111	0	nt
COc1cc(OC)cc(C(=O)Nc2ccn(C)n2)c1	5	5	i	2	102	7	nt
CCCNC(=O)CCn1nc(-c2ccc(C)cc2)c2ccccc2c1=O	-1	6	i	-1	103	8	nt
CCN(CC)C(=O)COc1coc(CN2CCN(c3ccccc3)CC2)cc1=O	3	-12	i	1	102	-5	nt
COc1cc(CN(C)CC2CCCN(CCc3ccccc3F)C2)cc(Cl)c1OC (centres undefined)	0	56*	i	-1	98	-8	-4
Oc1ccccc1-c1nc(NC2CCCC2)c2ccccc2n1	2	64*	i	1	111	-14	-5
COc1ccc(C=O)cc1Oc1nc(Cl)ncc1F	9	-3	i	0	104	-9	nt
NC(=O)N/N=C/c1c(O)ccc2oc3c(c12)CCCC3	-5	-5	i	1	100	13	nt
COc1ccc(-n2c(=O)c3ccccc3n(CC(=O)OCc3ccccc3)c2=O)cc1OC	1	-3	i	1	92	7	nt
Cc1ccc(C(=O)N2CCOCC2)c(F)c1F	-3	10	i	0	99	3	nt
O=C(Cn1cnc2ccccc2c1=O)Nc1nnc(SCc2ccc(Cl)cc2)s1	4	-2	i	3	99	-2	nt
Cc1cc(OCC(=O)OCC(=O)N(C)Cc2ccccc2C)ccc1Cl	3	0	i	5	99	-3	nt
COc1ccc(C(C(=O)NCC2CCCO2)N(C(=O)Cn2nnc3ccccc32)c2ccccc2C(C)=O)cc1OC (centres undefined)	1	3	i	2	116	3	nt
O=C(CCCc1c[nH]c2ccccc12)NCCc1c[nH]c2ccccc12	-5	80*	i	-3	105	8	-14
CC(C(=O)NCCC1=CCCCC1)c1ccc([N+](=O)[O-])cc1 (centres undefined)	-1	5	i	-1	90	0	nt
O=C(COc1ccc2ccc(=O)oc2c1)NCCN1CCOCC1	-3	0	i	4	97	-2	nt
COc1cc2c(cc1OC)CN(C(=O)/C=C/c1cc(OC)c(OC)c(OC)c1)CC2	1	-8	i	-1	104	16	nt
C=CCn1c(SCC(C)=O)nc2scc(-c3ccc(C)o3)c2c1=O	-4	85*	i	-3	108	2	-10
CCOC(=O)C1CCCN(Cc2cccc(Oc3ccccc3)c2)C1 (centres undefined)	1	2	i	-1	120	-6	nt
C=C(C)COc1ccc(-c2n[nH]c(C)c2-c2ccc(OC)cc2)c(O)c1	-1	65*	i	-2	101	-31	98*
COc1ccc(CN(C)CC(=O)Nc2cccc3ccccc23)cc1F	-1	10	i	2	120	-7	nt
COc1ccccc1CCN1CCCC(CN(C)CC(C)(C)CO)C1 (centres undefined)	-6	62*	i	-2	102	-1	-4
CCCCC(=O)NNC(=O)c1c(O)c2ccccc2[nH]c1=O	-1	-5	i	-2	105	-2	nt
SMILES	HNF4A DNA FP	Granule exo inh	Myeloid diff MLP	SENP1 inh	Pemphigus Ab inh	H9c2 protect	Granule exo CP1
COc1ccc(N2CC(C(=O)Nc3ccc(S(=O)(=O)N4CCCCC4)cc3)CC2=O)cc1 (centres undefined)	2	0	i	0	102	-6	nt
CN1CCN(CCCNC(=O)c2ccc(/C=C3\Sc4ccccc4N(Cc4ccc(F)cc4)C3=O)cc2)CC1	0	64*	i	-14	100	-12	77*
CN(Cc1ccccc1)C(=O)c1nc2ccccn2c1CNCCn1cccn1	1	-4	i	0	92	2	nt
COc1cccc(NC(=O)CN(C)C(=O)c2c(C)nn(Cc3ccc(C)cc3)c2Cl)c1	0	3	i	-2	105	-3	nt
CCOc1ccc(N(CC(=O)NCc2ccc(Cl)cc2)S(=O)(=O)c2ccccc2)cc1	1	77*	i	1	-57*	-2	-5
Fc1ccc(OCc2nc(-c3ccncc3)n[nH]2)cc1	-3	-2	i	1	107	4	nt
CC(CCN1CCN(c2ccc(F)cc2)CC1)c1ccccc1 (centres undefined)	2	57*	i	1	94	6	-12
CCOC(=O)C1(CCOc2ccccc2)CCN(CCCn2cccn2)CC1	0	59*	i	-6	104	-3	-4
Cc1ccsc1CN(C)C(=O)c1ccc(Oc2ccccc2)cc1	3	113*	i	0	nt	-5	-14
Cc1ccc(NC(=O)c2cc(-c3ccc(C)o3)nc3ccccc23)cc1	5	84*	i	4	101	0	-12
CCCS(=O)(=O)N1CCCC(C(=O)Oc2ccccc2Cl)C1 (centres undefined)	1	68*	i	2	97	5	-14
COc1ccc(Cl)cc1C(=O)NNC(=O)C1CCCO1 (centres undefined)	0	-4	i	3	106	2	nt
C=C1c2nc3ccccc3n2C=C(c2ccc(C)cc2)N1c1ccccc1	-1	90*	i	-57	100	-18	-14
C(=C\c1ccccc1)/CSc1nnc(-c2cnccn2)n1Cc1ccco1	-2	63*	i	0	103	3	-9
Cc1noc(C)c1S(=O)(=O)N(C)C[C@H]1Oc2c(NC(=O)Nc3ccccc3)cccc2C(=O)N([C@H](C)CO)C[C@@H]1C	8	65*	i	-1	104	8	-14
COc1ccc(OC)c(S(=O)(=O)N2CCC(c3nc4ccccc4[nH]3)CC2)c1	1	-4	i	0	107	-1	nt
CC(C)NC(=O)N(C)C[C@H]1Oc2ccc(NC(=O)C3CC3)cc2C(=O)N([C@H](C)CO)C[C@@H]1C	-2	79*	i	0	108	1	-5
Cc1ccc(SCC(=O)OCC(=O)N(CC(C)C)c2c(N)n(Cc3ccccc3)c(=O)[nH]c2=O)cc1C	6	-8	i	-3	96	1	nt
